Data reported in ChEMBL document CHEMBL1144439, “A novel class of in vivo active anticancer agents: achiral seco-amino- and seco-hydroxycyclopropylbenz[e]indolone (seco-CBI) analogues of the duocarmycins and CC-1065” (J Med Chem, 2005).

Assays:
[1] = The concentration required for inhibiting the growth of the murine B16-F0 melanoma cells by 50%; format: functional; conditions: Mus musculus, B16F0
Summary of the method: (§1)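 MTT growth inhibition in murine lines grown in DMEM with 10% FBS, HEPES, glutamine, pen/strep at 37 °C, 5% CO2. Seeded 80 000 cells/well, continuous drug exposure (DMSO stock diluted in DMEM) for 72 h, quadruplicate wells per concentration. MTT added for 4 h, formazan dissolved in acid 2-propanol, read at 570 nm (reference 630 nm). IC50 extrapolated from averaged absorbance curves.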

L1210 = test: The concentration required for inhibiting the growth of the murine L1210 leukemia cells by 50%; format: functional, cell-based; conditions: Mus musculus; summary of the method: as §1
K562 = test: The concentration required for inhibiting the growth of the human K562 chronic myeloid leukemia cells by 50%; format: functional, cell-based
Summary of the method: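 Drug exposure was […] in the dark, then cells were washed and plated at 10⁴ cells/well, eight wells per sample, and incubated 4 days. MTT was added for 5 h, formazan dissolved in DMSO and read at 550 nm.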

P815 = test: The concentration required for inhibiting the growth of the murine P815 mastocytoma cells by 50%; format: functional, cell-based; conditions: Mus musculus
Summary of the method: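 P815 cells grown in DMEM with 10% FBS, HEPES, glutamine and pen/strep, seeded at 80 000 cells/well. Drug in DMSO/DMEM was added to final concentrations from 1.0 × 10^-12 to 1.0 × 10^-4 M, continuous for 72 h at 37 °C, 5% CO2, in quadruplicate. MTT was added for 4 h and solubilised in acid 2-propanol, read at 570/630 nm. IC50 was extrapolated from mean absorbance curves.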

Row | SMILES | IC50 [1] [nM] | IC50 (L1210) [nM] | IC50 (K562) [nM] | IC50 (P815) [nM]
1 | Nc1cc(NC(=O)c2cc3cc(NC(=O)c4cc5ccccc5o4)ccc3[nH]2)c(CCCl)c2ccccc12 | 43 | 87 |  | 
2 | COc1cc2cc(C(=O)N3CC(CCl)c4c3cc(O)c3ccccc43)[nH]c2c(OC)c1OC (stereo not given) | 78 | 8.4 | 28 | 
3 | COc1cc2cc(C(=O)Nc3cc(O)c4ccccc4c3CCCl)[nH]c2c(OC)c1OC | 27 | 55 | 150 | 25
4 | COc1cc2cc(C(=O)Nc3cc(NCc4ccccc4)c4ccccc4c3CCCl)[nH]c2c(OC)c1OC | 5400 |  |  | 
